Reference: PMC9436332 (Proceedings of the National Academy of Sciences of the …, 2022)
Entries after “also recorded” stand apart in the source; their conditions may differ.

What was measured:
[1] = system: rat DRG neurons; type: cell-based; conditions: 48 h
[2] = system: quantified cysteines in the human proteome (22Rv1 cells); assay: Cysteine-directed MS-ABPP; type: binding; conditions: 20 µM, 3 h, in situ; 22Rv1 and Ramos
Outline: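 22Rv1 cells were plated at 15 million cells per 15-cm dish and treated the next day. Ramos cells were adjusted to 3 × 10⁶ cells/mL and rested 30 min before treatment. Cells got 20 μM test compound in situ for 3 h, then were washed in cold DPBS and frozen. Cells were probe-sonicated in cold PBS, and 2 mg/mL lysate was labelled with IA-DTB (10 mM DMSO stock) for 1 h at room temperature in the dark. Cysteines were quantified by LC-MS/MS/MS against DMSO.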

[3] = system: mouse DRG neurons; assay: Vacor-induced neurite degeneration in mouse DRG neurons; type: cell-based; conditions: for Degeneration Index (%): +50 μM Vacor alone
[4] = system: SARM1-C311A; assay: Gel-ABPP, in situ, SARM1-C311A mutant expressed in HEK293T cells; type: binding, human; conditions: 20 µM, 1 h
Outline: (§1)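 N-terminally FLAG-tagged human SARM1 (WT or C311A) was transiently expressed in HEK293T cells and treated 48 h post-transfection. Cells got either alkyne probe alone (20 μM, 1 h, in situ) or 3 h compound pretreatment followed by probe. Lysates (ice-cold DPBS with protease inhibitors, 1.0 mg/mL) underwent 1 h CuAAC with rhodamine-azide/TCEP/TBTA/CuSO₄. Analysis was SDS-PAGE in-gel fluorescence with background-subtracted band intensities; IC₅₀ by four-parameter fit; three independent experiments.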

[5] = system: WT-SARM1; assay: Gel-ABPP, in situ, WT-SARM1 recombinantly expressed in HEK293T cells; type: binding, human; conditions: 1 h
Outline: as §1

[6] = system: mouse SARM1; assay: Gel-ABPP, in situ, mouse SARM1 recombinantly expressed in HEK293T cells; type: binding; conditions: 20 µM, 1 h, compared with human SARM1
[7] = system: WT-SARM1; assay: Gel-ABPP, in vitro treatment, WT-SARM1 recombinantly expressed in HEK293T cells; type: binding, human; conditions: 1 h; for effect of metabolite on MY-13B engagement of SARM1: 0.125-1 mM, MY-13B 20 µM
[8] = system: SARM1; conditions: cited from earlier work
[9] = target: T1, endogenous SARM1 (Homo sapiens, UniProt Q6SZW1); type: cell-based; conditions: SH-SY5Y cells, vacor 50 µM, 0-8 h
T1 sequence (Q6SZW1 28-724): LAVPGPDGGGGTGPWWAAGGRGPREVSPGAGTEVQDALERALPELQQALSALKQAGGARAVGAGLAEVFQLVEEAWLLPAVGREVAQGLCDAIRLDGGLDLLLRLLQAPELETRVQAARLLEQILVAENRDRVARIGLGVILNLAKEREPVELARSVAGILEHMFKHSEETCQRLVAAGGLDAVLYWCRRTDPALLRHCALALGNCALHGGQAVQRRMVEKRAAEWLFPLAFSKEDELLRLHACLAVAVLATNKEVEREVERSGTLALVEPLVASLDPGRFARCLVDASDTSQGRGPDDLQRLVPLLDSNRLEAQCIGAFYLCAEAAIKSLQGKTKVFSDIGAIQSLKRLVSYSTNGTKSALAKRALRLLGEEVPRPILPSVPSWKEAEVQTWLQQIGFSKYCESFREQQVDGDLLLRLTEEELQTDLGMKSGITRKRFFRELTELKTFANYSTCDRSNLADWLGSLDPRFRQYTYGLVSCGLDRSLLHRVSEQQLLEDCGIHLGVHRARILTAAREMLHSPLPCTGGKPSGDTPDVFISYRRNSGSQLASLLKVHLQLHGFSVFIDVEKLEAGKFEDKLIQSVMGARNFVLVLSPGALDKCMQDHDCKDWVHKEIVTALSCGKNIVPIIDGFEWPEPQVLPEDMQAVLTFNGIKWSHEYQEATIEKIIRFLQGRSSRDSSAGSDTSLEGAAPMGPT
Outline: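 SH-SY5Y cells were pretreated in situ with compound for 3 h (0.1% DMSO), then given 50 μM vacor for 4 h. Pellets were resuspended in DPBS and quenched with cold methanol:acetonitrile (1:1) containing 100 pmol 8-Br-cADPR internal standard. Extraction used three freeze/sonication cycles, −20 °C for 1 h, centrifugation, drying and resuspension. cADPR was measured by LC-MS/MS, normalized to total protein; mean ± SEM of three independent experiments.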

C=CC(=O)N1[C@@H](c2ccc3c(c2)OCO3)c2[nH]c3ccccc3c2C[C@H]1C(=O)NC [MY-9A]
prevention of vincristine-induced neurite degeneration ([1]; 40 nM vincristine): weak activity | off-target cysteines also engaged by the SARM1-inactive enantiomers [2]: DCTN4_C258, KEAP1_C151, PTGES2_C110, and UBR1_C1603 | blockade of vacor-induced neurite degeneration ([3]; 1–20 µM, vacor 50 µM, over 48 h): ineffective

C#CCNC(=O)[C@@H]1Cc2c([nH]c3ccccc23)[C@H](c2ccc3c(c2)OCO3)N1C(=O)C=C [MY-13A]
reactivity of alkyne probe with SARM1-C311A (gel-ABPP) [4]: very low reactivity

C#CCNC(=O)[C@H]1Cc2c([nH]c3ccccc23)[C@@H](c2ccc3c(c2)OCO3)N1C(=O)C=C [MY-13B]
reactivity of alkyne probe with SARM1-C311A (gel-ABPP) [4]: very low reactivity | reactivity of alkyne probe with WT-SARM1 (gel-ABPP) ([5]; 20 µM): reacted strongly | labeling of recombinant mouse SARM1 by alkyne probe [6]: lower extent of labeling | reactivity of alkyne probe with SARM1 in vitro ([7]; 20 µM): stereoselective reactivity; also recorded: maintained stereoselective engagement

NC(=O)c1ccc[n+]([C@@H]2O[C@H](COP(=O)([O-])OP(=O)(O)OC[C@H]3O[C@@H](n4cnc5c(N)ncnc54)[C@H](O)[C@@H]3O)[C@@H](O)[C@H]2O)c1 [NAD^+, nicotinamide adenine dinucleotide, reference compound]
effect of metabolite on MY-13B engagement of SARM1 [7]: neither metabolite affected MY-13B engagement

NC(=O)c1ccc[n+]([C@@H]2O[C@H](COP(=O)([O-])O)[C@@H](O)[C@H]2O)c1 [NMN, nicotinamide mononucleotide, reference compound]
effect of metabolite on MY-13B engagement of SARM1 [7]: neither metabolite affected MY-13B engagement

COC(=O)c1c(C)nc(C)c(C(=O)OCC(C)C)c1-c1ccccc1N=O [dHNN, dehydronitrosonisoldipine, reference compound]
engagement of SARM1_C311 (effect on MY-13B reactivity) ([5]; 5–50 µM, 3 h pretreatment, MY-13B 20 µM): did not observe substantial alterations in MY-13B reactivity | effect of C311 mutagenesis on inhibitory activity [8]: only modestly impaired (∼twofold)

O=C(NCc1cccnc1)Nc1ccc([N+](=O)[O-])cc1 [vacor]
Degeneration Index (%) ([3]; 8 h): ~60% | Degeneration Index (%) ([3]; 24 h): full degeneration | induction of cADPR production [9]: robust, time-dependent production of cADPR

CC[C@]1(O)C[C@H]2CN(CCc3c([nH]c4ccccc34)[C@@](C(=O)OC)(c3cc4c(cc3OC)N(C=O)[C@H]3[C@@](O)(C(=O)OC)[C@H](OC(C)=O)[C@]5(CC)C=CCN6CC[C@]43[C@@H]65)C2)C1 [vincristine, reference compound]
induction of neurite degeneration ([1]; vincristine 40 nM): robust neurite degeneration
